rCAG binder: molecules binding r(CAG) RNA repeats; r(CAG) RNA repeat, TO-PRO-1 dye displacement fluorescence; inhibition, % at 3 µM; actives 1.3% (n = 370,000);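 active = inhibition above the plate cutoff, the mean of all test compounds on that plate plus 3 SD, cut at about 35% in these data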;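 also: 0% = DMSO alone and 100% = 100 µM mitoxantrone as full dye displacement; higher means more dye released from RNA so lower well fluorescence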
TAAR1 agonist: human TAAR1 agonism; Q96RJ0; CHO RD-HGA16 TAAR1, Fluo-8 calcium fluorescence; vehicle wells 0%, saturating PEA agonist 100%; activation, % at 3 µM; actives 0.99% (n = 360,000);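 active = activation above the mean activation of all test compounds in the run plus 3 SD, cut at about 38% in these data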
Target sequence (Q96RJ0 whole entry, looked up): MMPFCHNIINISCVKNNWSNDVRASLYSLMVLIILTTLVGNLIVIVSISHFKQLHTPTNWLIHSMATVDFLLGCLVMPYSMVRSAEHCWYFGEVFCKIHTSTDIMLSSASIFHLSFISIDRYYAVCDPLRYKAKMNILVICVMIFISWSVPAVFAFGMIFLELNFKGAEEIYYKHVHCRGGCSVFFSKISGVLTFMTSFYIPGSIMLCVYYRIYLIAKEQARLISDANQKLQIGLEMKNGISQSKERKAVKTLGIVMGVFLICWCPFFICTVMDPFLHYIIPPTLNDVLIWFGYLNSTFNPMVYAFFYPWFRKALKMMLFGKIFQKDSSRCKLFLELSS
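System: CHO-derived RD-HGA16 cells with stable Gα16 and human TAAR1. Times: 17-24 h plating, Fluo-8 75 min 37 °C, 30 min RT. Measured by: calcium-sensitive Fluo-8 signal, excitation 470-495, emission 515-575 nm. Read-out basis: % activation relative to PEA EC100 response. Control set: DMSO and PEA EC100. Repeats: no replicates (n 1).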
core dimer inh: blocks dimerization of HCV core protein; TR-FRET GST/Flag-core106 dimerization, 1536-well; inhibition, % at 5 µM; actives 0.33% (n = 300,000); AID 1899;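 active = inhibition above the mean of all tested compounds plus 3 SD, set per screening campaign, cut at about 45% in these data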
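System – GST-tagged and Flag-tagged HCV core protein residues 1-106 · Repeats – one well for each compound · Technique – TR-FRET 671 and 617 nm emission · Doses – one concentration, 5 µM, in 0.5% DMSO · Times – 4 h, 22.5 °C incubation · Also added – Eu donor and XL665 acceptor anti-tag antibodies · Measure – percent inhibition of core106 dimerization signal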
TAAR1 antagonist: human TAAR1 antagonism. CHO RD-HGA16 TAAR1, Fluo-8 calcium fluorescence, antagonist. inhibition, % at 3 µM. actives 1.5% (n = 360,000);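 active = inhibition above a per-plate cutoff, the mean inhibition of test compounds on that plate plus 3 SD, cut at about 49% in these data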;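 also: 0% = DMSO plus EC80 beta-PEA response and 100% = DMSO alone without agonist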
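Test system: CHO RD-HGA16 cells bearing hTAAR1 | Reagent: β-PEA, EC80 | Compound dosing: 3 µM, single point | Schedule: Dye loading 75 min at 37 °C, then 30 min room temperature | Signal: Calcium fluorescence with Fluo-8 | Evaluation: Percent inhibition of PEA-evoked calcium signal, max/basal emission ratio | Control set: DMSO-only wells and EC80 β-PEA-stimulated wells | Repeats: Singlicate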
NS3 helicase inh: inhibitors of Hepatitis C virus NS3 helicase. actives 0.56% (n = 290,000). inhibition, % at 10.9 µM. NS3 helicase DNA unwinding, Cy5 molecular beacon fluorescence;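 active = inhibition above the mean of all tested compounds plus 3 SD, set per campaign, cut at about 35% in these data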;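 also: 0% = DMSO wells and 100% = thioflavine S control wells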
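Compound dosing – single dose, 10.9 µM nominal final, DMSO 0.8% final · System – NS3 helicase fragment of HCV · Buffer or medium – MOPS pH 6.5, MgCl2, DTT, Tween20, BSA · Signal – Cy5 beacon fluorescence read at start and 1 h · Also added – annealed dual-labelled DNA beacon duplex, ATP-started · Schedule – 1 h at 25 °C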
* marks the source's active call; other numbers are inactive results; . = no result given. The list is not random: actives were taken first. Their share in the collection is about 3.7%.

SMILES	rCAG binder	TAAR1 agonist	core dimer inh	TAAR1 antagonist	NS3 helicase inh
C#CCN1CC(N(C)CCOC(=O)c2ccc(C(C)(C)C)cc2)CS1(=O)=O (stereo not drawn)	0.3	.	.	.	.
O=C1NC[C@H](c2ccccc2)OC(=O)[C@@H](Cc2ccc(F)cc2)C/C=C\C[C@H]1CC(=O)N(CCO)Cc1ccccc1	-1.4	48.6*	.	81.0*	.
O=C1c2cccc3c(N4CCCCC4)ccc(c23)C(=O)N1c1ccc(O)cc1	-18.0	58.6*	17.5	40.7	6.5
Cc1nc2c(C(=O)NCc3ccc4c(c3)OCO4)c[nH]n2c(=O)c1Cl	55.1*	7.0	4.8	6.5	11.3
CCNC(=S)NNC(=O)CSc1nnc(SCc2cccc3ccccc23)s1	26.6	.	.	.	.
O=c1nccc(N/N=C/c2cccc(O)c2)[nH]1	-0.9	39.9*	-3.4	-13.5	-9.4
O=C(CSc1n[nH]c(-c2ccc(Br)cc2)n1)NC1CCCC1	6.8	43.2*	.	66.7*	.
C=CCn1c(Cc2cccs2)nnc1SCC(=O)Nc1ccc(OCc2ccccc2)cc1	3.1	.	.	.	.
Cc1ccc(C(=O)n2ccc3ccc(-c4ccc5ccn(Cc6ccc(C#N)cc6)c5c4)cc32)cc1	22.0	.	.	.	.
CCOc1ccc(-c2nc(CSCC(=O)N3CCN(c4cccc(OC)c4)CC3)c(C)o2)cc1	3.0	4.8	-0.8	50.5*	-5.0
CCc1cccc(C)c1NC(=O)c1cc(-c2ccncc2)nc2ccccc12	8.8	9.1	.	49.2*	.
c1ccc(-n2c(SCc3cccc4ccccc34)nnc2-c2ccncc2)cc1	2.3	.	.	.	.
CCNC(=O)COc1ccc(F)cc1C(=O)c1cnn(-c2ccccc2)c1	-1.6	0.3	-6.9	2.6	12.8
COc1ccc(-c2cc(C(=O)N/N=C/C(C)=C\c3ccco3)[nH]n2)cc1	17.1	.	.	.	.
CCC1Nc2ncnc(N3CCc4ccccc4C3)c2N(Cc2ccc(Cl)cc2)C1=O (stereo not drawn)	8.3	39.6*	.	-0.7	.
COc1ccc(C(=O)CSc2nc3ccccc3n2CC(=O)c2ccccc2)cc1	-2.2	18.7	7.0	59.0*	-23.1
COc1ccc(OC)c(-c2oc3ccccc3c(=O)c2O)c1	-0.3	1.3	1.4	-5.1	-3.5
Cc1ccc(C)c(N2CCN(C(=O)c3ccc(Cn4c(=S)[nH]c5ccc(N6CCOCC6)cc5c4=O)cc3)CC2)c1	17.9	1.1	48.2*	-13.1	8.8
CC(C)CN1C(=O)c2ccc(C(=O)Nc3ccc(OCC(=O)O)cc3)cc2C1=O	12.7	-1.6	-8.6	2.7	5.3
CCC(=O)N(Cc1ccco1)c1nc(-c2ccc(OC)cc2)cs1	3.5	1.2	5.7	22.0	10.4
CC1(C(=O)Nc2cnc3ccccc3c2)CCN1Cc1ccccc1OC(F)F (stereo not drawn)	-0.9	4.3	.	61.6*	.
Cc1ccc(NC(=O)CN2C(=O)N/C(=C/c3cc(C)n(-c4ccc(C(=O)O)cc4)c3C)C2=O)cc1	36.9*	3.6	.	-1.2	7.0
O=C(COC(=O)c1ccc(O)cc1)Nc1cc(C(F)(F)F)ccc1Cl	1.2	37.7*	-4.4	3.7	0.2
COc1ccc(CCNC2CC(=O)N(CCc3ccccc3)C2=O)cc1 (stereo not drawn)	-7.2	5.0	-4.3	-4.4	-4.2
O=C(NNC(=S)NC(=O)c1ccccc1)c1cccnc1	0.5	2.2	-5.1	-17.4	11.1
SMILES	rCAG binder	TAAR1 agonist	core dimer inh	TAAR1 antagonist	NS3 helicase inh
COc1cc(/C=C2/C(=O)N(c3ccc(C(=O)O)cc3)N=C2C)cc(OC)c1O	-3.3	1.0	.	-2.1	21.8
CCOC(=O)C1CCCN(C(=O)Cc2c(C(=O)O)[nH]c3ccccc23)C1 (stereo not drawn)	4.1	39.5*	-4.3	31.8	4.7
CC(CC(=O)N1CCN(c2ccccc2)CC1)S(=O)(=O)c1ccc2c(c1)NC(=O)CO2 (stereo not drawn)	-2.4	16.6	-4.2	53.4*	18.9
COc1cccc(CN2CCC2(C)C(=O)Nc2ccc(Cl)c(Cl)c2)c1F (stereo not drawn)	2.5	5.4	.	29.3	.
Cc1cccc(-c2cccc3c4c([nH]c23)[C@@H]2C[C@H]3[C@@H](C(=O)N2CC4)[C@H](C)ON3C)c1	6.7	.	.	.	.
C=CC[C@@H](CC(=O)N[C@@H](CO)Cc1ccccc1)C(=O)N[C@H](COC(=O)[C@@H](CC=C)CC(=O)OC(C)(C)C)Cc1c[nH]c2ccccc12	3.0	3.6	.	38.9	.
Cc1ccc(C2c3c(n[nH]c3C)C(=O)N2c2ccccc2)cc1 (stereo not drawn)	2.1	0.0	.	-28.4	.
COC(=O)N1C[C@H](OC(=S)Nc2ccc(OC)cc2OC)[C@H]2C[C@@H]1c1ccccc1O2	5.0	0.7	.	-59.3	.
O=C(CN1C(=O)S/C(=C\c2ccc(-c3cc(C(=O)O)ccc3Cl)o2)C1=O)Nc1ccc2c(c1)OCO2	48.9*	0.0	.	-11.6	17.9
CCCCn1c(NC(=O)c2ccco2)c(S(=O)(=O)c2ccc(C)cc2)c2nc3ccccc3nc21	59.3*	5.7	.	-0.8	3.4
CCCCn1nc(NS(=O)(=O)c2cccc3nonc23)c2cc3cccc(C)c3nc21	74.3*	-3.6	2.0	-17.0	-19.2
COC(=O)c1ccc2c(=O)n(CC3CCCO3)c(SCC(=O)Nc3ccccc3Cl)nc2c1 (stereo not drawn)	0.0	6.4	-0.8	17.0	5.2
CCC(C)N(C(=O)CSc1nnc(-c2cc(OC)c(OC)c(OC)c2)o1)C(C)CC (stereo not drawn)	-1.6	.	.	.	.
CCN(CC)c1ccc2cc(C=O)c(=O)oc2c1	-286.5	73.2*	0.1	35.7	-1.4
Nc1nonc1N/N=C\c1ccccc1	-0.3	40.8*	-3.8	-22.4	6.8
N#CCC[C@@H]1CC[C@]2(CCCN(Cc3ccc(Cl)cc3)C2)O1	0.7	.	.	.	.
COc1cc(/C=C(\C#N)C(=O)c2c[nH]c3ccccc23)cc(OC)c1O	17.2	40.6*	-4.2	-8.4	5.6
COc1ccc(-c2noc(C3CCCN(C(=O)Nc4ccc5c(c4)OCO5)C3)n2)cc1 (stereo not drawn)	5.2	.	.	.	.
COc1ccc(CC(=O)Nc2ccc(S(=O)(=O)Nc3cc(C)on3)cc2)cc1OC	4.9	1.5	-1.4	-0.9	-5.9
COc1ccc(/C=N/NC(=O)CCCOc2ccc(Cl)cc2Cl)cc1[N+](=O)[O-]	1.5	10.7	0.8	48.8*	2.5
CC(C)CNC(=O)OCc1cn(Cc2cccc(Cl)c2)nn1	-0.1	.	.	.	.
O=S(=O)(Nc1ccccc1)c1ccc(Oc2ncc(C(F)(F)F)cc2Cl)cc1	1.8	37.5*	1.7	69.2*	-5.6
O=C(NCCc1c[nH]c2ccccc12)C(=O)c1c[nH]c2ccccc12	10.8	39.6*	-3.8	62.1*	-27.7

Assay outcomes as filed in PubChem BioAssay.
